PG9 binder: PG9 antibody binding by small molecule. TR-FRET gp120-PG9 antibody binding. inhibition, % at 6.7 µM. hit rate 0.43% among 360,000. AID 624416; in the data active means inhibition above about 8.5%
VLA-4 inh: inhibition in a human VLA-4 binding assay. P13612. VLA-4 expressing cells, ligand binding flow cytometry. inhibition, % (about 7 µM as worked out from the volumes in the protocol). hit rate 0.2% among 330,000; in the data active means inhibition above about 50%
Target sequence (P13612 whole entry, looked up): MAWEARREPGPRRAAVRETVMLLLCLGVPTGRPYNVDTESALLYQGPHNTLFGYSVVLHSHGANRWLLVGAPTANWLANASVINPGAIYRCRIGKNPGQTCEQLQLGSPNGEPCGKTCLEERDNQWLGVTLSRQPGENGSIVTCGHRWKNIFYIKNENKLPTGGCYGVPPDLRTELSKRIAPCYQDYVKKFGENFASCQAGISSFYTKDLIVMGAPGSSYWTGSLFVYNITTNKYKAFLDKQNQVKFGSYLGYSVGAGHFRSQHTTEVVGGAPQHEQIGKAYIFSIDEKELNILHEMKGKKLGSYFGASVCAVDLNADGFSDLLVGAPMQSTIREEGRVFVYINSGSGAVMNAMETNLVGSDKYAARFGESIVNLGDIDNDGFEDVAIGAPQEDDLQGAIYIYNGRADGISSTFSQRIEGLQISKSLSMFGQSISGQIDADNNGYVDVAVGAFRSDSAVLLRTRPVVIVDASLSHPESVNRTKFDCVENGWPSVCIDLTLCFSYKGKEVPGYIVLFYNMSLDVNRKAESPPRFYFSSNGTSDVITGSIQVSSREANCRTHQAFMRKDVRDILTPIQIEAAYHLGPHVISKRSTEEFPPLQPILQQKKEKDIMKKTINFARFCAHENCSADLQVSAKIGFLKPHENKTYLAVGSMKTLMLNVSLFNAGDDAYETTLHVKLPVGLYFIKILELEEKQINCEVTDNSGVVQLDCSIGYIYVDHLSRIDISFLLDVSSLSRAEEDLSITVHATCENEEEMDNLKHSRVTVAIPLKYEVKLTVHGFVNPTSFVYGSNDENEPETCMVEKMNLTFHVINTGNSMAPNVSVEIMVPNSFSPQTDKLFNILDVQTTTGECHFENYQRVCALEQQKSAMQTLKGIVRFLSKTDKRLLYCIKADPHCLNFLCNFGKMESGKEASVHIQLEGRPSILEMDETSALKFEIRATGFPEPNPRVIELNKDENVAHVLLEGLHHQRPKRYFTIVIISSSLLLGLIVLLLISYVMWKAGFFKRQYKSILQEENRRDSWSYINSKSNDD
NR1D1 modulator: modulators of human Rev-erb alpha DNA binding | P20393 | Rev-erbα–FITC-DNA binding, fluorescence polarization, 90 min | activity, % at 10 µM | hit rate 0.79% among 370,000;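 active means activity above about 14%, limit read from the data; passing the limit was not always enough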;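 further: 0% = DMSO wells with 35 nM protein and 100% = DMSO wells with 750 nM protein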
NR2E3 ag-1: human photoreceptor-specific nuclear receptor agonism | Q9Y5X4 | hit rate 0.35% among 360,000 | CHO-S Gal4-NCOR/VP16-NR2E3 two-hybrid, luciferase | inhibition of corepressor binding, % at 3.98 µM;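 active means inhibition above the mean of all tested compounds plus 3 SD, cut at about 70% in these data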;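 further: 0% = DMSO with NR2E3 transfected cells and 100% = cells lacking NR2E3 construct; higher means lower luciferase signal from less NR2E3 corepressor binding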
NR2E3 ag-2: NR2E3 (human) agonism; Q9Y5X4; GST-NR2E3/biotin-RetCOR TR-FRET, 1536-well; inhibition of corepressor binding, % at 4.78 µM; hit rate 0.12% among 320,000; AID 2300;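 active means percent inhibition above the cutoff of mean plus 3 SD of all tested compounds, set per screening campaign, cut at about 20% in these data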;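 further: 0% = DMSO wells and 100% = biotin wells as full block of FRET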
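Test system: GST-NR2E3 and biotin-RetCOR proteins | Quantity: 1.35 nM GST-tagged NR2E3 final | Medium: Tris pH 7.5 | Also added: 7 nM biotin-RetCOR | Dosing: Compound at 4.8 µM, single dose | Timing: 5 h at 4 °C | Detection: Time-resolved FRET | Read-out basis: Percent inhibition | Benchmarks: Biotin wells as high control, 0.6% DMSO wells as low control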
PG9 binder conf: confirmation of small molecules binding HIV-1 gp120 antibody PG9; hit rate 90% among 1,500; TR-FRET PG9 antibody binding, biochemical; inhibition, % at 6.7 µM; shares compounds with PG9 binder; in the data active means inhibition above about 9%
PGV04 Ab binding: binds control antibody PGV04 in PG9 binder counter-screen | shares compounds with PG9 binder | TR-FRET PGV04 antibody-gp120 binding, biochemical | inhibition, % at 6.7 µM | hit rate 95% among 1,500 | AID 651604; in the data active means inhibition above about 9.5%
* hit, by the source's call. A selection: hits, their analogues and other compounds. The true share with any hit is near 1.6%.

Screening O=C(NCc1ccccn1)C1CCN(S(=O)(=O)N2CCCCC2)CC1 returned PG9 binder 8.6*, VLA-4 inh 20.2, NR1D1 modulator -4.2, NR2E3 ag-1 -10.1, NR2E3 ag-2 0.5, PG9 binder conf 8.2 and PGV04 Ab binding 10.6*.
COC(=O)CSc1nnc(-c2c[nH]c3ccccc23)o1 was read as PG9 binder 0.2, VLA-4 inh 10.5, NR1D1 modulator 1.2, NR2E3 ag-1 -15.4 and NR2E3 ag-2 -3.7.
Screening O=C(Cn1c2ccccc2c(=O)c2ccccc21)Nc1ccccc1F returned PG9 binder 6.2, VLA-4 inh 19.7, NR1D1 modulator 1.2, NR2E3 ag-1 -20.5 and NR2E3 ag-2 -10.5.
O=C(CSc1nnc(-c2cccs2)o1)OC1CCCCC1 was read as PG9 binder -3.0, VLA-4 inh 9.6, NR1D1 modulator 1.1, NR2E3 ag-1 -2.5 and NR2E3 ag-2 2.7.
Cc1cc(NC(=O)c2ccc(NS(=O)(=O)c3ccc(F)cc3)cc2)no1 was read as NR1D1 modulator 0.8.
Screening Cc1cccc(CCNS(=O)(=O)c2ccc3c(c2)oc(=O)n3C)c1 returned PG9 binder 18.1*, VLA-4 inh -20.3, NR1D1 modulator 6.6, NR2E3 ag-1 10.7, NR2E3 ag-2 -0.2, PG9 binder conf 5.2 and PGV04 Ab binding 7.4.
Screening CN1CCCC2(CCCN(Cc3nc(Cc4cccc(C(F)(F)F)c4)no3)C2)C1 (stereo not drawn) returned PG9 binder 0.5, VLA-4 inh 9.6, NR1D1 modulator -0.7, NR2E3 ag-1 -2.8 and NR2E3 ag-2 0.3.
`CCOc1ccc(N2CC(NC(=O)c3ccc4ccccc4c3)CC2=O)cc1` (stereo not drawn) gave PG9 binder 11.9*, VLA-4 inh 2.8, NR1D1 modulator 16.0, NR2E3 ag-1 -23.2, NR2E3 ag-2 -2.5, PG9 binder conf 11.5* and PGV04 Ab binding 23.2*.
For C=CCN1C(=O)[C@H](CC(=O)NCc2ccc(OC)c(OC)c2)[C@@]2(C(=O)OCC)CCCC=C12 the results were NR1D1 modulator 5.3.
`CC(C)c1nnc(NC(=O)c2nc(S(=O)(=O)Cc3ccc(F)cc3)ncc2Cl)s1` gave PG9 binder 0.3, VLA-4 inh 15.5, NR1D1 modulator -2.2, NR2E3 ag-1 23.8 and NR2E3 ag-2 4.6.
Screening Cc1ccc(C=C2C=C(c3ccccc3)OC2=O)cc1 returned PG9 binder 0.2, NR1D1 modulator -5.8 and NR2E3 ag-1 -103.1.
Screening COC(=O)c1cc(-c2cc(F)cc(OC)c2)c(=O)n2c1CCC2 returned NR1D1 modulator -0.4.
O=C(Nc1ccc(Br)cc1)c1ccc2ncsc2c1 was read as PG9 binder -0.9, VLA-4 inh -9.2, NR1D1 modulator -2.1, NR2E3 ag-1 -235.6 and NR2E3 ag-2 -3.2.
Screening CC(C)(C)OC(=O)N[C@H]1C=C[C@@H](CC(=O)OCC(F)(F)F)C1 returned PG9 binder -1.4 and NR1D1 modulator -0.5.
CCc1cc2c(SCC(=O)NC(=O)c3cccn3C)ncnc2s1 was read as PG9 binder 21.5*, VLA-4 inh 14.4, NR1D1 modulator 3.7, NR2E3 ag-1 -16.1, NR2E3 ag-2 6.3, PG9 binder conf 17.6* and PGV04 Ab binding 34.2*.
Cc1onc(-c2c(F)cccc2Cl)c1C(=O)Nc1nnc(C2CC2)s1 was read as PG9 binder -0.3, VLA-4 inh -1.4, NR1D1 modulator -3.1, NR2E3 ag-1 -3.4 and NR2E3 ag-2 1.3.
Cc1onc(-c2ccccc2Cl)c1C(=O)Nc1nnc(-c2ccc(Cl)cc2Cl)s1 was read as PG9 binder 14.6*, VLA-4 inh -4.1, NR1D1 modulator -0.5, NR2E3 ag-1 -26.6, NR2E3 ag-2 1.2, PG9 binder conf 38.6* and PGV04 Ab binding 55.1*.
`CC(=O)c1ccc(NC(=O)CSc2ccc(-c3ccc4c(c3)OCO4)nn2)cc1` gave PG9 binder 10.2*, VLA-4 inh 6.5, NR1D1 modulator 13.7, NR2E3 ag-1 -8.1, NR2E3 ag-2 -30.5, PG9 binder conf 15.4* and PGV04 Ab binding 29.1*.
COC(=O)c1c(NC(=O)CN2C(=O)NC3(CCC(C(C)(C)C)CC3)C2=O)sc2c1CCCCC2 (stereo not drawn) was read as PG9 binder 0.4, VLA-4 inh 0.2, NR1D1 modulator 13.2, NR2E3 ag-1 -3.4 and NR2E3 ag-2 3.8.
`O=C(Cc1ccccc1)Nc1nnc(-c2cccs2)s1` gave PG9 binder 12.4*, VLA-4 inh -2.1, NR1D1 modulator 8.5, NR2E3 ag-1 -57.8, NR2E3 ag-2 -7.1, PG9 binder conf 18.6* and PGV04 Ab binding 31.1*.
COc1cccc(-n2c(=O)[nH]cc(C(=O)Nc3ccc4c(c3)OCCO4)c2=O)c1 was read as PG9 binder 28.9*, VLA-4 inh 14.8, NR1D1 modulator 3.4, NR2E3 ag-1 10.8, NR2E3 ag-2 0.7, PG9 binder conf 7.3 and PGV04 Ab binding 8.6.
For COc1ccccc1NC(C)=O the results were PG9 binder 11.7*, VLA-4 inh -4.0, NR1D1 modulator -3.2, NR2E3 ag-1 1.2, NR2E3 ag-2 -1.8, PG9 binder conf 6.5 and PGV04 Ab binding 8.0.
Screening COCc1cn([C@H]2C[C@@H]3O[C@H](CO)CC[C@@H]3O[C@@H]2CCc2ccc(-c3ccc(OC)cc3)cc2)nn1 returned NR1D1 modulator 2.2.
`COC(=O)c1ccc(COC(=O)c2cccn2C)o1` gave PG9 binder 0.4, VLA-4 inh -2.8, NR1D1 modulator 7.3, NR2E3 ag-1 -45.7 and NR2E3 ag-2 2.9.
Cc1sc(NC(=S)NC(=O)C2CCCCC2)c(C(N)=O)c1C was read as PG9 binder 31.6*, VLA-4 inh 12.5, NR1D1 modulator 7.5, NR2E3 ag-1 -24.0, NR2E3 ag-2 -2.2, PG9 binder conf 23.7* and PGV04 Ab binding 31.1*.
`CC(C)c1ccc(OCC(=O)NC(=S)Nc2ccc3c4c(cccc24)CC3)cc1` gave PG9 binder 11.1*, VLA-4 inh -7.2, NR1D1 modulator 7.5, NR2E3 ag-1 -4.5, NR2E3 ag-2 6.0, PG9 binder conf 10.6* and PGV04 Ab binding 11.6*.

Assay outcomes (PubChem BioAssay)
